# zfTRPN1 agonist: zebrafish TRPN1 channel agonists, primary screen, cell-based, HEK293, calcium fluorescence | AID 1424, 2008 | transient receptor potential cation channel N1 (TRPN1/NompC), Danio rerio | 0.18% of 220,000 active | HEK293 zebrafish TRPN1-YFP, Fluo-8 calcium fluorescence; 100% = response to 87 µM carbachol | activation, % at 3 µM;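 active = activation above its plate's cutoff, the mean activation of test wells on that plate plus 3 SD, cut at about 19% in these data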;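 note: 0% = DMSO alone and 100% = 87 µM carbachol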
#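 Assay system: Zebrafish TRPN1-YFP in HEK293 cells | Incubation: Dye loading 1 h at 37 °C, then 30 min room temperature | Measured by: Kinetic Fluo-8 fluorescence, ex 470-495, em 515-575 nm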
# OXTR ag: human OXTR agonists, primary screen, fluorescence, CHO-OTR cells, Fluo-8 calcium | Oxytocin receptor (Homo sapiens), P30559 | Fluo-8 calcium fluorescence; normalized: DMSO 0%, oxytocin 100% | activation, % at 3 µM | 0.32% of 320,000 active | AID 2435, 2010;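 active = activation above the mean of all tested compounds plus 3 SD, cutoff set per screening run, cut at about 20% in these data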;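 note: peak over basal fluorescence ratio from a 100 s FLIPR kinetic read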
# Target sequence (P30559 whole entry, looked up): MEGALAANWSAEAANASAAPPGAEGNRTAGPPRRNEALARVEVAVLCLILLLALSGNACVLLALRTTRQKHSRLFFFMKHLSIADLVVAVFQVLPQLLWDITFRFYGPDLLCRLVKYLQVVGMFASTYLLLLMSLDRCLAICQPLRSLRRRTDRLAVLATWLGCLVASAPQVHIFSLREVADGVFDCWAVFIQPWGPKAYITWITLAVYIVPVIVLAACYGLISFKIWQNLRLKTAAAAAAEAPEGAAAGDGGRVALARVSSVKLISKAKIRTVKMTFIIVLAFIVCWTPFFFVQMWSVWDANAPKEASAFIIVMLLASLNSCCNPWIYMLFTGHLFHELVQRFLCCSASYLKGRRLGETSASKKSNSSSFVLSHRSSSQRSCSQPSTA
# OXTR potentiate: human OXTR potentiators, primary screen, fluorescence, CHO-OTR cells, Fluo-8 calcium | Fluo-8 calcium fluorescence, potentiator mode; 0% = oxytocin EC15, 100% = EC100 | 0.061% of 320,000 active | AID 2445, 2010 | activation, % at 3 µM | Oxytocin receptor (Homo sapiens), P30559;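 active = activation above that plate's cutoff, the mean activation of tested compounds plus 3 SD, cut at about 6.6% in these data, passing the limit was not always enough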;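 note: 100% uses oxytocin at 75 nM as the full agonist control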
#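 System: human OTR in CHO cells; Also added: sub-maximal oxytocin, roughly EC15; Timing: compound 6 min at room temperature before oxytocin, 100 s read; Technique: Fluo-8 intracellular calcium fluorescence, ex 470-495, em 515-575 nm; Controls: oxytocin EC15 low and EC100 high; Replication: singlicate.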
# TRPML3 agonist: human TRPML3 channel agonists, primary screen, cell-based, HEK293 TRPML3-YFP, Fluo-8 calcium fluorescence, 3 µM; Mucolipin-3 (Homo sapiens), Q8TDD5; 100% = the carbachol control signal; activation, % at 3 µM; 0.29% of 220,000 active;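 active = activation above its plate's cutoff, the mean activation of the plate's test wells plus 3 SD, cut at about 12% in these data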;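 note: 0% = DMSO only wells and 100% = carbachol wells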
#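 Test system: TRPML3-YFP stable HEK293 cells. Doses: single point at 3 µM. Incubation: dye loading 1 h 37 °C then 30 min ambient, 125 s read. Signal: Fluo-8 calcium dye fluorescence, ex 470-495, em 515-575 nm. Measure: percent activation from peak-to-basal fluorescence ratio, scaled between DMSO and carbachol.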
# V1aR counter: agonists of human V1a receptor, primary screen, counter-screen for OXTR agonist project, fluorescence, CHO-V1R cells; Fluo-8 calcium fluorescence, agonist mode; 0% DMSO, 100% 3 nM vasopressin; activation, % at 3 µM; 0.25% of 320,000 active;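 active = activation above the mean activation of all tested compounds plus 3 SD, per screening run, cut at about 20% in these data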;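 note: signal is peak over basal fluorescence ratio across a 100 second FLIPR read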
# * = called active by the depositor; · = not tested or not shown; + = active, no number. Only some compounds are listed: those with a hit (about 0.55% of all), similar ones and a draw of the others.
SMILES,zfTRPN1 agonist,OXTR ag,OXTR potentiate,TRPML3 agonist,V1aR counter
CCC1(c2ccccc2)NC(=O)N(CC(=O)Nc2cccnc2Cl)C1=O (stereo not given),·,4,-3,·,2
COc1ccc(N=Nc2nc3cc(Br)c(Br)cc3n2C)c(OC)c1,25*,10,-7,20*,7
COC(=O)C1CCN(C(=O)CN2C(=O)NC3(CCC(C)CC3)C2=O)CC1 (stereo not given),·,0,5,·,1
CCN(CC)c1ccc(/C=C2\C(=O)c3ccc(C(=O)O)cc3C2=O)cc1,69*,161*,-12,23*,66*
COC(=O)CCCC(=O)N1CCC(CCC(=O)NCc2ccc(F)cc2)CC1,·,1,2,·,1
COc1cc(/C=C2\SC(=S)N(NC(=O)c3ccncc3)C2=O)ccc1O,13,10,-4,7,14
O=C(CC1SC(N2CCOCC2)=NC1=O)Nc1cccc(C(F)(F)F)c1 (stereo not given),·,2,7,·,1
CCN(CC)S(=O)(=O)c1ccc(OCC(=O)NC(=O)Cc2ccccc2)c([N+](=O)[O-])c1,·,1,-5,·,3
Cc1onc(-c2ccccc2)c1C(=O)NNC(=S)NC(=O)c1ccc(Br)cc1,23*,73*,-11,11,66*
O=C(COC(=O)C1CC2CCCC(C1)C2=O)NNC(=O)c1ccccc1F (stereo not given),·,1,-11,·,0
Cc1cc2occ(CC(=O)N(CCC(C)C)c3c(N)n(Cc4ccccc4)c(=O)[nH]c3=O)c2cc1C,·,0,-7,·,0
CC[C@@H](C(=O)[C@@H](C)[C@@H](O)[C@H](C)CCc1ccc(C)c(O)c1C(=O)O)[C@H]1O[C@](CC)([C@H]2CC[C@](O)(CC)[C@H](C)O2)C[C@@H]1C,·,32*,-9,·,42*
COc1cc2nc(/C=C/c3ccc(N(C)C)cc3)sc2cc1SC,8,21*,-11,7,17
CC(C)=C(C#N)c1nc2ccccc2s1,17,36*,-6,8,40*
CN1C(=O)c2cccc3c(Cl)ccc(c23)C1=O,1,-2,-1,1,0
Cc1ccccc1S(=O)(=O)Oc1cccc2c(O)cccc12,·,2,-10,·,0
CN(C)S(=O)(=O)N1C(=O)c2ccccc2C1=O,0,1,-4,1,1
Cc1onc(-c2ccccc2)c1C(=O)NNC(=O)c1ccccc1O,·,0,-4,·,0
Oc1ccc(C23CCCC2C2(CCCC2)c2ccc(O)cc2O3)c(O)c1 (stereo not given),·,39*,-15,·,28*
Oc1ccc(Cl)cc1CNCc1ccc(F)c(F)c1,·,18,-16,·,15
COc1cc(/C=C2\SC(=S)N(NS(=O)(=O)c3ccc(C)cc3)C2=O)ccc1O,37*,24*,-5,24*,39*
CCOc1cc(/C=C2\SC(=S)N(NS(=O)(=O)c3ccc(C)cc3)C2=O)ccc1O,·,13,-14,·,16
Cc1onc(-c2ccccc2)c1C(=O)NNC(=S)NC(=O)/C=C/c1ccccc1,4,35*,-9,2,46*
CC[n+]1ccccc1/C=C1\Sc2ccc(C)cc2N1C,·,0,-18,·,0
CC(C)=CCN1CCN(Cc2c[nH]c3ccccc23)CC1CCO (stereo not given),·,1,-2,·,1
SMILES,zfTRPN1 agonist,OXTR ag,OXTR potentiate,TRPML3 agonist,V1aR counter
COc1ccc2c(c1)CC(N1CCN(C)CC1)c1cc(OC)ccc1S2 (stereo not given),·,34*,-21,·,25*
CCOc1ccccc1OCC(=O)Nc1ccc(OC)c(S(=O)(=O)N2CCCCC2)c1,·,0,-8,·,1
COc1cccc2[nH]c(C(=O)NCc3ccccc3)cc12,·,-1,-5,·,0
O=C(NCCC(=O)N1CCC2(CC1)NCCc1[nH]cnc12)c1ccc(F)c(F)c1,·,0,-5,·,0
CN1CCN(c2ccc(C(F)(F)F)cc2NC(=O)Nc2ccccc2)CC1,·,34*,-24,·,33*
COc1cc(/C=C/C(=O)OC(C)C(=O)Nc2c(C)n(C)n(-c3ccccc3)c2=O)ccc1O (stereo not given),·,0,-8,·,0
CC(C)CCNC(=S)Nc1ccc([N+](=O)[O-])cc1,24*,8,-7,13*,6
COc1ccc(NC(=O)CSc2nc(N)c(NC(=O)c3ccccc3F)c(=O)[nH]2)cc1,·,0,-4,·,0
O=C(Nc1ccc(N2CCOCC2)cc1N1CCOCC1)c1cccc([N+](=O)[O-])c1,·,1,4,·,1
COc1ccc(N=CC2=C(Nc3ccc(OC)cc3)c3c(C)nn(-c4ccccn4)c3CC2)cc1,6,10,-7,6,21*
CC(C)n1cc(CN2CCCC(C(=O)Nc3cccc(-c4cc5ccccc5[nH]4)c3)C2)cn1 (stereo not given),·,24*,-14,·,26*
O=C(Cc1ccc(Br)cc1)Nc1ncc([N+](=O)[O-])s1,21*,17,-19,14*,13
COc1ccc(CC(=O)NC(=S)Nc2cccc(CO)c2)cc1,·,28*,-20,·,27*
COc1ccc(OC)c(/C=C2/Sc3ccccc3C2=O)c1,13,24*,-14,7,28*
CCOC(=O)CN1C(=O)S/C(=C/C=C/c2ccc(N(C)C)cc2)C1=O,6,26*,-17,6,28*
CN(C)/C=C1\C=C2C(=O)c3ccccc3N2C1=O,729*,436*,-22,357*,95*
CC1(c2ccc(OC(F)F)cc2)NC(=O)N(CC(=O)Nc2ccc(N3CCCCC3)cc2)C1=O (stereo not given),·,27*,-21,·,27*
COc1cc(/C=C/C(=O)OCC(=O)c2ccc(OC(F)F)cc2)ccc1O,·,34*,-10,·,21*
CC(C)Cc1nnc(NC(=O)CCC(=O)NCCc2ccc(Cl)cc2)s1,·,0,-9,·,0
COc1cc(/C=C2\SC(=S)N(NC(=O)c3ccc(O)c(OC)c3)C2=O)ccc1O,·,37*,-26,·,29*
Cc1ccc(-n2nc3c(N4CCN(c5ccccc5)CC4)nnc(C)c3c2C)cc1,0,·,·,-1,·
CCCCn1nc(C(=O)N2CCN(S(=O)(=O)c3ccccc3)CC2)c2ccccc2c1=O,·,-2,-16,·,-1
CCCN1C(=O)/C(=C/c2c(N3CCNC(=O)C3CC(=O)OC)nc3c(C)cccn3c2=O)SC1=S (stereo not given),31*,·,·,10,·
CCOC(=O)/C(=C/C=C1\Sc2cc(C)c(C)cc2N1CC)C(C)=O,31*,·,·,21*,·
CCOC(=O)CC1C(=O)NCCN1C(=O)c1cc2c(=O)n3cccc(C)c3nc2s1 (stereo not given),1,-1,-5,0,1

# Assay outcomes: PubChem, The Scripps Research Institute Molecular Screening Center
